Source: PMC7249612 (Biochemistry, 2016)

Assays:
LoxA [1] = experiment: LoxA secondary product profile; assay type: biochemical, Pseudomonas aeruginosa; details: 10 μM substrate, pH 7.0
LoxA [2] = experiment: LoxA substrate preference; assay type: biochemical, Pseudomonas aeruginosa; details: initial rate at 10 μM substrate, pH 7.0, relative to AA
How it was run: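 His6-tagged LoxA was expressed in E. coli BL21(DE3), purified on Ni-NTA, and dosed by iron content. About 7 nM enzyme started each reaction. Each fatty acid substrate was C18 HPLC-purified and used at 10 μM in 25 mM HEPES pH 7.0 without Triton X-100. Initial rate of conjugated diene formation was followed at 234 nm (ε 25000 M−1cm−1) and expressed relative to the AA rate.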

LoxA [3] = assay type: biochemical, Pseudomonas aeruginosa; details: for Kcat / Km: substrate of LoxA, 25 mM HEPES pH 7.0
LoxA [4] = experiment: LoxA inhibition, manual cuvette assay; assay type: biochemical, Pseudomonas aeruginosa; details: for single-point screen inhibition percentage, LoxA: 25 μM inhibitor, 10 μM AA; for selectivity for LoxA versus human LOX isozymes: from single-point screens at 25 μM
15-LOX-1 = biological target: T1, 15-LOX-1 (Homo sapiens, UniProt P16050); experiment: Human LOX isozyme specificity screen, 15-LOX-1; assay type: biochemical; details: 25 μM inhibitor, 10 μM AA
T1 sequence (P16050 1-662): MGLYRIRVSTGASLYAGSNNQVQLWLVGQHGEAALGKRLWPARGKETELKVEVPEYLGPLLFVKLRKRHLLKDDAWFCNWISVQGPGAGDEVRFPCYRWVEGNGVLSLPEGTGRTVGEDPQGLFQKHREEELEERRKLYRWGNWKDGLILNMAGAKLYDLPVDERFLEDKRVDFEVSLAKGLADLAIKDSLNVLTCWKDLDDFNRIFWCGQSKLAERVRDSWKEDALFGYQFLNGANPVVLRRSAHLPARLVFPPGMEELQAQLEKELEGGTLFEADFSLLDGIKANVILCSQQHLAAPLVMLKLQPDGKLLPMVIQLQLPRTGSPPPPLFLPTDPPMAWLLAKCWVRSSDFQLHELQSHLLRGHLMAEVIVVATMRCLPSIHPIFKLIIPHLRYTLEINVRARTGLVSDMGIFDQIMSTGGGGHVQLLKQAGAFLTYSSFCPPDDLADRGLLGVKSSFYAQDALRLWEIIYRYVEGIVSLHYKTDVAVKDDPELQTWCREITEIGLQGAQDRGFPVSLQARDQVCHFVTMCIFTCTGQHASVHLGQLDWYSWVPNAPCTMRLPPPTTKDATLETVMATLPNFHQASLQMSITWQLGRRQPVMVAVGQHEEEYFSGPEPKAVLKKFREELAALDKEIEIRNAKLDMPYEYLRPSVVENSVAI

15-LOX-2 = biological target: T2, 15-LOX-2 (Homo sapiens, UniProt O15296); experiment: Human LOX isozyme specificity screen, 15-LOX-2; assay type: biochemical; details: 25 μM inhibitor, 10 μM AA
T2 sequence (O15296 1-676): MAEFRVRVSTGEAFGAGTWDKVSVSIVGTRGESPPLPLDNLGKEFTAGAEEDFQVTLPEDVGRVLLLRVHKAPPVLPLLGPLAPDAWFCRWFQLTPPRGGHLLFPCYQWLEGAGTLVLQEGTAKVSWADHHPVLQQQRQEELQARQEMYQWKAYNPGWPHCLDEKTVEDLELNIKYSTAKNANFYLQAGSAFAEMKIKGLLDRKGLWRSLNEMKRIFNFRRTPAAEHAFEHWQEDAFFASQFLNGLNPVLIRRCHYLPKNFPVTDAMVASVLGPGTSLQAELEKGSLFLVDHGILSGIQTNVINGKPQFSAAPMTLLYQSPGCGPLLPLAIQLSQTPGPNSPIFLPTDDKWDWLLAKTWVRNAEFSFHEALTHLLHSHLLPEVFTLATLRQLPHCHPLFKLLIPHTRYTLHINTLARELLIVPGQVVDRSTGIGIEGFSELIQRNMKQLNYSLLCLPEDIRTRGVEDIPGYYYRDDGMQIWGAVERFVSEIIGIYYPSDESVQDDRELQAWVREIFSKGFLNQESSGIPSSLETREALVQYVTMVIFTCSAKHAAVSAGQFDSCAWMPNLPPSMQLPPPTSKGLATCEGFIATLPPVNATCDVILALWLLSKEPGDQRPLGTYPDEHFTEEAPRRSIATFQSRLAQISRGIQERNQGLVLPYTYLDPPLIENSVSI

5-LOX = biological target: T3, 5-LOX (Homo sapiens, UniProt P09917); experiment: Human LOX isozyme specificity screen, 5-LOX; assay type: biochemical; details: 25 μM inhibitor, 10 μM AA
T3 sequence (P09917 1-674): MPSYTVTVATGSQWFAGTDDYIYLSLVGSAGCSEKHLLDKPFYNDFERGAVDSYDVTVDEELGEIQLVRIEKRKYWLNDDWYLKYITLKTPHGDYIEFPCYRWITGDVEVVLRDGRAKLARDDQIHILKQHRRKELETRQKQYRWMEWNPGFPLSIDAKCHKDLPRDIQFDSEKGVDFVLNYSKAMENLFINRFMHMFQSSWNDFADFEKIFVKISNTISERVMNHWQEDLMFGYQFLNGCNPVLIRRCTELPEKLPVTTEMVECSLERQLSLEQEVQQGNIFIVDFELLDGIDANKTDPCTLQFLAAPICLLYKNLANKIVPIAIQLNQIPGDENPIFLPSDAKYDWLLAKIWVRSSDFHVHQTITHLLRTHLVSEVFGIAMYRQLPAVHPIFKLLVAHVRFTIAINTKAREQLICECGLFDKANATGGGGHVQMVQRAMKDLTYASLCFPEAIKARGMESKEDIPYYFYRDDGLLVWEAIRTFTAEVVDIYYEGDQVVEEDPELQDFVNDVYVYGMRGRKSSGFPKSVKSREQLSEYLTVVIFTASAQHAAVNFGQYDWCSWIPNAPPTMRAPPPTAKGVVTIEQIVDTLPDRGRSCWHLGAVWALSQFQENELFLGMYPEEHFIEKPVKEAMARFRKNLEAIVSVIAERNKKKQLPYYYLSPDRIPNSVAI

12-LOX = biological target: T4, 12-LOX (Homo sapiens, UniProt P18054); experiment: Human LOX isozyme specificity screen, 12-LOX; assay type: biochemical; details: 25 μM inhibitor, 10 μM AA
T4 sequence (P18054 1-663): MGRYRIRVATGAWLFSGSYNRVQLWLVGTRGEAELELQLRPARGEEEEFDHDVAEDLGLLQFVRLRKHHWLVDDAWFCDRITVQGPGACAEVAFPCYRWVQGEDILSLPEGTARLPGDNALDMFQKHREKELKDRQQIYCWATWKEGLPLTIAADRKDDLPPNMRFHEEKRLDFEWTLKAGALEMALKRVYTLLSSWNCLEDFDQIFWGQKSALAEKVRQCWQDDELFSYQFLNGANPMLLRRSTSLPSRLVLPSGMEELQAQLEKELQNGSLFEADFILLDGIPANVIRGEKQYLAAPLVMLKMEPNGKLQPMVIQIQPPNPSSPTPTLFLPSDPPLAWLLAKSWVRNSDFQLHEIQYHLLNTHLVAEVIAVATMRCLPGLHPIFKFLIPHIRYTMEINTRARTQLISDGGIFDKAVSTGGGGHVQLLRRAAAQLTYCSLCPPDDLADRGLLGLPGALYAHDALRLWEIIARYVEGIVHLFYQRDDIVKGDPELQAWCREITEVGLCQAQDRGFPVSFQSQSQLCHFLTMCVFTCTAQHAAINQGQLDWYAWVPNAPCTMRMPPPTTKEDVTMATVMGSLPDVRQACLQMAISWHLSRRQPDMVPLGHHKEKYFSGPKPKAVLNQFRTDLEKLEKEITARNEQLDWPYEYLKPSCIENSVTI

## CCCCC/C=C\C/C=C\C/C=C\C=C\[C@@H](O)CCCC(=O)O [5-HETE]
LoxA [1]
  times slower relative to the Kcat with AA: 100,000 times

## CCCCCC=CCC=CCC=CC=CC(CCCC(=O)O)OO (stereo not drawn) [5-HpETE, 5-hydroperoxyeicosatetraenoic acid]
LoxA [1]
  times slower relative to the Kcat with AA: 100,000 times

## CC/C=C\C/C=C\C/C=C\CCCCCCCC(=O)O [ALA]
LoxA [2]
  % AA Rate (10 μM): 78(10) %

## CCCCC/C=C\C/C=C\C/C=C\CCCCCCC(=O)O [DGLA, Dihomo-gamma-linolenic acid]
LoxA [2]
  % AA Rate (10 μM): 44(10) %

## CC/C=C\C/C=C\C/C=C\C/C=C\C/C=C\C/C=C\CCC(=O)O [DHA]
LoxA [2]
  % AA Rate (10 μM): 72(10) %

## CCCCC/C=C\C/C=C\CCCCCCCCCC(=O)O [EDA]
LoxA [2]
  % AA Rate (10 μM): 33(10) %

## CC/C=C\C/C=C\C/C=C\C/C=C\C/C=C\CCCC(=O)O [EPA]
LoxA [2]
  % AA Rate (10 μM): 61(10) %

## CCCCC/C=C\C/C=C\C/C=C\CCCCC(=O)O [GLA]
LoxA [2]
  % AA Rate (10 μM): 44(10) %

## CCCCC/C=C\C/C=C\CCCCCCCC(=O)O [LA, linoleic acid]
LoxA [3]; noncompetitive, LA versus perdeuterated LA
  KIE for Kcat: 32 +/− 6
LoxA [3]
  Kcat: 28 (2) s^−1
  Km: 7 µM
LoxA [2]
  % AA Rate (10 μM): 72(10) %

## Nc1ncnc2c1c(-c1ccc(Oc3ccccc3)cc1)cn2C1CCCC1 [NCGC00015280]
LoxA [4]
  single-point screen inhibition percentage, LoxA: 86%
15-LOX-1
  single-point screen inhibition percentage, 15-LOX-l: 51%
15-LOX-2
  single-point screen inhibition percentage, 15-LOX-2: 0%
5-LOX
  single-point screen inhibition percentage, 5-LOX: 42%
12-LOX
  single-point screen inhibition percentage, 12-LOX: 38%

## Fc1ccc(C(OCCN2CCN(CCCc3ccccc3)CC2)c2ccc(F)cc2)cc1 [NCGC00015300]
LoxA [4]
  single-point screen inhibition percentage, LoxA: 83%
15-LOX-1
  single-point screen inhibition percentage, 15-LOX-l: 65%
15-LOX-2
  single-point screen inhibition percentage, 15-LOX-2: 13%
5-LOX
  single-point screen inhibition percentage, 5-LOX: 41%
12-LOX
  single-point screen inhibition percentage, 12-LOX: 48%

## O=C1NCN(c2ccccc2)C12CCN(CCCC(c1ccc(F)cc1)c1ccc(F)cc1)CC2 [NCGC00015424]
LoxA [4]
  single-point screen inhibition percentage, LoxA: 87%
  selectivity for LoxA versus human LOX isozymes: selectivity towards LoxA over 12-LOX and 15-LOX-2 and not the other human isozymes
15-LOX-1
  single-point screen inhibition percentage, 15-LOX-l: 76%
15-LOX-2
  single-point screen inhibition percentage, 15-LOX-2: 21%
5-LOX
  single-point screen inhibition percentage, 5-LOX: 74%
12-LOX
  single-point screen inhibition percentage, 12-LOX: 63%

## O=c1[nH]c2ccccc2n1C1CCN(CCCC(c2ccc(F)cc2)c2ccc(F)cc2)CC1 [NCGC00015802]
LoxA [4]
  single-point screen inhibition percentage, LoxA: 90%
  selectivity for LoxA versus human LOX isozymes: selectivity towards LoxA over 12-LOX, 15-LOX-1, and 15-LOX-2
15-LOX-1
  single-point screen inhibition percentage, 15-LOX-l: 69%
15-LOX-2
  single-point screen inhibition percentage, 15-LOX-2: 16%
5-LOX
  single-point screen inhibition percentage, 5-LOX: 80%
12-LOX
  single-point screen inhibition percentage, 12-LOX: 50%

## Fc1ccc(C(c2ccc(F)cc2)N2CCN(C/C=C\c3ccccc3)CC2)cc1 [NCGC00018102]
LoxA [4]
  single-point screen inhibition percentage, LoxA: 86%
  selectivity for LoxA versus human LOX isozymes: selectivity towards LoxA over 12-LOX, 15-LOX-1, and 15-LOX-2
LoxA [4]; read-out: LoxA IC50, manual cuvette assay, pH 7.0, 10 μM AA
  IC50: 4.5 ± 0.4 µM
15-LOX-1
  single-point screen inhibition percentage, 15-LOX-l: 65%
15-LOX-2
  single-point screen inhibition percentage, 15-LOX-2: 0%
5-LOX
  single-point screen inhibition percentage, 5-LOX: 96%
12-LOX
  single-point screen inhibition percentage, 12-LOX: 25%

## CC/C(=C(\c1ccccc1)c1ccc(OCCN(C)C)cc1)c1ccccc1 [NCGC00024928]
LoxA [4]
  single-point screen inhibition percentage, LoxA: 82%
15-LOX-1
  single-point screen inhibition percentage, 15-LOX-l: 73%
15-LOX-2
  single-point screen inhibition percentage, 15-LOX-2: 8%
5-LOX
  single-point screen inhibition percentage, 5-LOX: 79%
12-LOX
  single-point screen inhibition percentage, 12-LOX: 39%

## COC(=O)[C@H]1[C@H]2C[C@@H]3c4[nH]c5cc(OC)ccc5c4CCN3C[C@H]2C[C@@H](OC(=O)c2cc(OC)c(OC)c(OC)c2)[C@@H]1OC [NCGC00091250]
LoxA [4]
  single-point screen inhibition percentage, LoxA: 69%
15-LOX-1
  single-point screen inhibition percentage, 15-LOX-l: 57%
15-LOX-2
  single-point screen inhibition percentage, 15-LOX-2: 5%
5-LOX
  single-point screen inhibition percentage, 5-LOX: 37%
12-LOX
  single-point screen inhibition percentage, 12-LOX: 23%

## CN[C@H]1CC[C@@H](c2ccc(Cl)c(Cl)c2)c2ccccc21.Cl [NCGC00092386]
LoxA [4]
  single-point screen inhibition percentage, LoxA: 76%
15-LOX-1
  single-point screen inhibition percentage, 15-LOX-l: 51%
15-LOX-2
  single-point screen inhibition percentage, 15-LOX-2: 5%
5-LOX
  single-point screen inhibition percentage, 5-LOX: 83%
12-LOX
  single-point screen inhibition percentage, 12-LOX: 26%

## CC(C)(C)c1ccc(C(=O)CCCN2CCC(OC(c3ccccc3)c3ccccc3)CC2)cc1 [NCGC00164603]
LoxA [4]
  single-point screen inhibition percentage, LoxA: 95%
15-LOX-1
  single-point screen inhibition percentage, 15-LOX-l: 76%
15-LOX-2
  single-point screen inhibition percentage, 15-LOX-2: 0%
5-LOX
  single-point screen inhibition percentage, 5-LOX: 23%
12-LOX
  single-point screen inhibition percentage, 12-LOX: 33%

## O=C(CCCCCN1CCN(c2ccccc2-c2ccccc2)CC1)NC1CCCc2ccccc21 (stereo not drawn) [NCGC00186032]
LoxA [4]
  single-point screen inhibition percentage, LoxA: 87%
15-LOX-1
  single-point screen inhibition percentage, 15-LOX-l: 57%
15-LOX-2
  single-point screen inhibition percentage, 15-LOX-2: 5%
5-LOX
  single-point screen inhibition percentage, 5-LOX: 78%
12-LOX
  single-point screen inhibition percentage, 12-LOX: 36%

## CC(Cc1ccc(O)c(O)c1)C(C)Cc1ccc(O)c(O)c1 (stereo not drawn) [NDGA, nordihydroguaiaretic acid, reference compound]
LoxA [4]; compared with the human enzymes
  IC50 value against LoxA: comparable to the values obtained against the human enzymes

## CCCCC/C=C\C/C=C\CCCCCCCC(=O)O [d31-LA]
LoxA [3]
  Kcat: 0.9 (0.1) s^−1
  Km: 100 µM
